ChEMBL document CHEMBL3745596, “Chlorophenoxy aminoalkyl derivatives as histamine H(3)R ligands and antiseizure agents” (Bioorg Med Chem, 2016)
Active and inactive are the calls of the source.

Tests used:
Mus musculus [1] = assay: Neurotoxicity in CF1 albino mouse at 10 mg/kg, ip after 0.5 hrs by rotarod test; format: toxicity, organism-based; conditions: in vivo
In short: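 Rotarod neurotoxicity in male CF-1 mice dosed ip as 0.5% methylcellulose suspension: mouse placed on 1 inch knurled rod rotating at 6 rpm; toxicity when the animal falls off three times within 1 min, with other signs noted. Scored as toxic/tested at 0.5 h and 4 h.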

Mus musculus [2] = assay: Neurotoxicity in CF1 albino mouse at 300 mg/kg, ip after 4 hrs by rotarod test; format: toxicity, organism-based; conditions: in vivo
In short: (§1)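 Rotarod neurotoxicity in male albino CF-1 mice dosed ip with compound suspended in 0.5% methylcellulose. Animal placed on a 1 inch diameter knurled plastic rod rotating at 6 rpm. Neurotoxicity scored when the animal falls off three times within 1 min. Readout is number of animals toxic/number tested at the stated time after dosing. TD50 with 95% confidence interval from the quantitative study.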

[3] = Neuroprotective activity in hippocampal slice (unknown origin) assessed as protection against kainic acid-induced cell death using propidium iodide staining; format: functional; conditions: Hippocampus
In short: (§2)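 Organotypic hippocampal slice cultures exposed to NMDA or kainic acid alone or with compound; propidium iodide in all wells; PI fluorescence intensity of slices, proportional to cell death, compared with excitotoxin-only slices; qualitative.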

Mus musculus [4] = assay: Neurotoxicity in ip dosed CF1 albino mouse after 0.25 hrs by rotarod test; format: toxicity, organism-based; conditions: in vivo
In short: as §1, with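 “dosing.” for “dosing. TD50 with 95% confidence interval from the quantitative study.”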

Mus musculus [5] = assay: Anticonvulsant activity in CF1 albino mouse assessed as protection against maximal electroshock-induced seizure at 100 mg/kg, ip after 4 hrs; format: functional, organism-based
In short: (§3)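 Male CF-1 mice dosed ip as suspension in 0.5% methylcellulose. Corneal electrodes deliver 60 Hz alternating current, 50 mA for […], after a drop of 0.5% tetracaine HCl in 0.9% NaCl per eye. Protection means abolition of hindlimb tonic extension; scored as protected/tested, or ED50 with 95% confidence interval.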

Mus musculus [6] = assay: Anticonvulsant activity in CF1 albino mouse assessed as protection against subcutaneous pentetrazole-induced seizure at 30 mg/kg, ip after 0.5 hrs; format: functional, organism-based
In short: (§4)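 Male CF-1 mice, ip in 0.5% methylcellulose; pentetrazole at CD97 (85 mg/kg) injected subcutaneously in a loose fold of neck skin. Observed 30 min; absence of even a threshold seizure (single clonic spasm lasting at least 5 s) counted as protection. Scored protected/tested, or ED50.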

Mus musculus [7] = assay: Neurotoxicity in CF1 albino mouse at 3 mg/kg, ip after 0.5 hrs by rotarod test; format: toxicity, organism-based; conditions: in vivo; in short: as §1
Mus musculus [8] = assay: Neurotoxicity in CF1 albino mouse at 100 mg/kg, ip after 0.25 to 2 hrs by rotarod test; format: toxicity, organism-based; conditions: in vivo; in short: as §1
[9] = Neuroprotective activity in hippocampal slice (unknown origin) assessed as protection against NMDA-induced cell death using propidium iodide staining; format: functional; conditions: Hippocampus; in short: as §2
Mus musculus [10] = assay: Neurotoxicity in CF1 albino mouse at 100 mg/kg, ip after 4 hrs by rotarod test; format: toxicity, organism-based; conditions: in vivo; in short: as §1
Mus musculus [11] = assay: Anticonvulsant activity in CF1 albino mouse assessed as protection against subcutaneous pentetrazole-induced seizure at 30 mg/kg, ip after 4 hrs; format: functional, organism-based; in short: as §4
Mus musculus [12] = assay: Neurotoxicity in CF1 albino mouse at 30 mg/kg, ip after 4 hrs by rotarod test; format: toxicity, organism-based; conditions: in vivo; in short: as §1
Mus musculus [13] = assay: Anticonvulsant activity in CF1 albino mouse assessed as protection against subcutaneous pentetrazole-induced seizure at 100 mg/kg, ip after 4 hrs; format: functional, organism-based; in short: as §4
Mus musculus [14] = assay: Anticonvulsant activity in ip dosed CF1 albino mouse assessed as protection against maximal electroshock-induced seizure after 0.25 hrs; format: functional; in short: as §3
Mus musculus [15] = assay: Anticonvulsant activity in CF1 albino mouse assessed as protection against 6 Hz-psychomotor-induced seizure at 100 mg/kg, ip after 0.5 to 1 hr; format: functional, organism-based
In short: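 Male CF-1 mice, ip suspension in 0.5% methylcellulose. Corneal stimulation 0.2 ms monopolar rectangular pulses at 6 Hz, 32 mA for 3 s via constant-current device; mice without minimal clonic phase seizure counted protected. Groups of four; read at 0.25, 0.5, 1, 2, 4 h; result as protected/tested.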

Mus musculus [16] = assay: Anticonvulsant activity in CF1 albino mouse assessed as protection against maximal electroshock-induced seizure at 100 mg/kg, ip after 0.5 hrs; format: functional, organism-based; in short: as §3
Mus musculus [17] = assay: Anticonvulsant activity in CF1 albino mouse assessed as protection against maximal electroshock-induced seizure at 30 mg/kg, ip after 0.5 hrs; format: functional, organism-based; in short: as §3
Mus musculus [18] = assay: Neurotoxicity in CF1 albino mouse assessed as death and loss of righting reflux at 300 mg/kg, ip after 0.5 hrs by rotarod test; format: toxicity, organism-based; conditions: in vivo
In short: (§5)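 Male albino CF-1 mice dosed ip with compound suspended in 0.5% methylcellulose, then placed on a 1-inch knurled plastic rod turning at 6 rpm. A fall three times within 1 min counted as neurotoxicity. Observations were made at 0.5 h and 4 h after dosing. Result given as animals showing toxicity per animals tested, with the kind of toxicity recorded.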

Mus musculus [19] = assay: Anticonvulsant activity in ip dosed CF1 albino mouse assessed as protection against subcutaneous pentetrazole-induced seizure after 0.25 hrs; format: functional; in short: as §4
Mus musculus [20] = assay: Anticonvulsant activity in CF1 albino mouse assessed as protection against maximal electroshock-induced seizure at 10 mg/kg, ip after 0.5 hrs; format: functional, organism-based; in short: as §3
Histamine H3 receptor = Histamine H3 receptor (Homo sapiens, UniProt Q9Y5N1); assay: Displacement of [3H]-Nalpha-methylhistamine from human recombinant histamine H3 receptor expressed in HEK293 cells after 90 mins; format: cell-based
Mus musculus [21] = assay: Anticonvulsant activity in CF1 albino mouse assessed as protection against maximal electroshock-induced seizure at 30 mg/kg, ip after 4 hrs; format: functional, organism-based; in short: as §3
Rattus norvegicus [22] = assay: Anticonvulsant activity in Sprague-Dawley rat assessed as protection against maximal electroshock-induced seizure at 30 mg/kg, po; format: functional
Rattus norvegicus [23] = assay: Anticonvulsant activity in Sprague-Dawley rat assessed as protection against pilocarpine-induced convulsive status epilepticus at 65 mg/kg, ip; format: functional, organism-based
In short: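 Male Sprague Dawley rats (150–180 g) dosed ip, pilocarpine 50 mg/kg ip given; compound dosed immediately at first behavioral Stage 3 seizure or 30 min later. Number protected from Racine Stage 3 or greater seizures recorded.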

Mus musculus [24] = assay: Neurotoxicity in CF1 albino mouse at 30 mg/kg, ip after 0.5 hrs by rotarod test; format: toxicity, organism-based; conditions: in vivo; in short: as §1
Mus musculus [25] = assay: Anticonvulsant activity in CF1 albino mouse assessed as protection against maximal electroshock-induced seizure at 3 mg/kg, ip after 0.5 hrs; format: functional, organism-based; in short: as §3
Mus musculus [26] = assay: Anticonvulsant activity in CF1 albino mouse assessed as protection against subcutaneous pentetrazole-induced seizure at 100 mg/kg, ip after 0.5 hrs; format: functional, organism-based; in short: as §4
Mus musculus [27] = assay: Protective index, ratio of TD50 for ip dosed CF1 albino mouse to ED50 for ip dosed CF1 albino mouse assessed as protection against maximal electroshock-induced seizure after 0.25 hrs; format: functional
Mus musculus [28] = assay: Anticonvulsant activity in CF1 albino mouse assessed as protection against maximal electroshock-induced seizure at 300 mg/kg, ip after 0.5 hrs; format: functional, organism-based; in short: as §3
Mus musculus [29] = assay: Neurotoxicity in CF1 albino mouse assessed as unable to grasp rotarod and death at 100 mg/kg, ip after 0.5 hrs by rotarod test; format: toxicity, organism-based; conditions: in vivo; in short: as §5
Mus musculus [30] = assay: Neurotoxicity in CF1 albino mouse assessed as unable to grasp rotarod, death and diarrhea at 300 mg/kg, ip after 0.5 hrs by rotarod test; format: toxicity, organism-based; conditions: in vivo; in short: as §5

Chain of Histamine H3 receptor (Q9Y5N1 whole entry): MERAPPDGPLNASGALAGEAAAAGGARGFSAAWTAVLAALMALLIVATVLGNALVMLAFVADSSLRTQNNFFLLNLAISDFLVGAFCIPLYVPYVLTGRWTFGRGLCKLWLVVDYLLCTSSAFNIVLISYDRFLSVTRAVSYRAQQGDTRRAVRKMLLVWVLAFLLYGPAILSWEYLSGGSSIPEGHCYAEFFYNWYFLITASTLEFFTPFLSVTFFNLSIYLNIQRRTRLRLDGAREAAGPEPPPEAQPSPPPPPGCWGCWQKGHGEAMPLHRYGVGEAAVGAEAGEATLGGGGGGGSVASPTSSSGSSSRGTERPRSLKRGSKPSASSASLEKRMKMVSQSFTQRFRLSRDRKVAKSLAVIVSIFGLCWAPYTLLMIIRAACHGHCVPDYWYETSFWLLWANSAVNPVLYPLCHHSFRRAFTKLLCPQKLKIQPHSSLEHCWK

Compound | Activity (Mus musculus [2]) | Activity (Mus musculus [5]) | Activity (Mus musculus [6]) | Activity (Mus musculus [10]) | Activity (Mus musculus [11]) | Activity (Mus musculus [12]) | Activity (Mus musculus [13]) | Activity (Mus musculus [16]) | Activity (Mus musculus [17]) | Ki (Histamine H3 receptor) | Activity (Mus musculus [21]) | Activity (Mus musculus [24]) | Activity (Mus musculus [26]) | also measured
CC1CCCN(CCCCCCOc2ccc(Cl)cc2)C1.O=C(O)C(=O)O (centres undefined) | Non-toxic | Active | inactive | Non-toxic | inactive | Non-toxic | inactive | Active | Active | 205 nM | inactive | Non-toxic | inactive | Activity (Mus musculus [1]): Non-toxic; Activity [3]: inactive; TD50 (median neurotoxic dose) (Mus musculus [4]): 50.4 mg/kg; Activity (Mus musculus [7]): Non-toxic; Activity (Mus musculus [8]): Toxic; Activity [9]: inactive; ED50 (Mus musculus [14]): 16.8 mg/kg; Activity (Mus musculus [15]): inactive; Activity (Mus musculus [18]): Toxic; ED50 (Mus musculus [19]): > 50 mg/kg; Activity (Mus musculus [20]): inactive; Activity (Rattus norvegicus [22]): 25%; Activity (Rattus norvegicus [23]): Active; Activity (Mus musculus [25]): inactive; Ratio TD50/ED50 (Mus musculus [27]): 3
CC1CCN(CCCCCCCOc2cccc(Cl)c2)CC1.O=C(O)C(=O)O | Non-toxic | Active | inactive | Non-toxic | inactive | Non-toxic | inactive | inactive | inactive | 805 nM | inactive | Non-toxic | inactive | Activity (Mus musculus [28]): Active; Activity (Mus musculus [29]): Toxic; Activity (Mus musculus [30]): Toxic
